Assay [1] relates to ASPC1. As to the kind of experiment: Anticlonogenic activity against human Aspc-1 cells at 2 uM after 21 days by crystal violet staining based assay relative to control. Type of assay: functional. To be noted: ASPC1, 504 h. The method, boiled down:
(§1)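 Anchorage-dependent colony formation: AsPC-1 cells seeded at 1000 cells/well in six-well plates and treated with compound. Colony formation is expressed as percent of vehicle treatment. Mean ± SD from at least three independent experiments, each in duplicate.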

For assay [2], the target named is T1, Glutaminase liver isoform, mitochondrial (Homo sapiens, UniProt Q9UI32).
T1 sequence (Q9UI32 whole entry): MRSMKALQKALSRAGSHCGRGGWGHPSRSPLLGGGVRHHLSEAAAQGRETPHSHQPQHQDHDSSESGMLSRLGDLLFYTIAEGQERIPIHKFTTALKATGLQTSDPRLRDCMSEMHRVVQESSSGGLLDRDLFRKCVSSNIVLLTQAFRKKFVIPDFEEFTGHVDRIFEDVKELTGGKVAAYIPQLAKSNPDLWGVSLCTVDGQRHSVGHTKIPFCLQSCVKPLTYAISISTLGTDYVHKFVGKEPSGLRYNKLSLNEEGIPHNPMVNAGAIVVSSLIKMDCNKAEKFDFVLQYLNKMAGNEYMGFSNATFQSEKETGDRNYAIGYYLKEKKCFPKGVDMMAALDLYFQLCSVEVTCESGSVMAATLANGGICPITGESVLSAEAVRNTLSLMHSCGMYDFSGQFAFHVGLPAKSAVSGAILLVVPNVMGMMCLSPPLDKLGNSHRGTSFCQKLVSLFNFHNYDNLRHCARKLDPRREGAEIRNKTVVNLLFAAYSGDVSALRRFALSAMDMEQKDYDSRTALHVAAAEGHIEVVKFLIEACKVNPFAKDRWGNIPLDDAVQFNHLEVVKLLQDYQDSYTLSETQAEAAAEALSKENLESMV
As to the kind of experiment: Inhibition of recombinant human His-tagged GAB (P56 to V602 residues) expressed in Escherichia coli C41(DE3)pLysS using glutamine as substrate preincubated for 10 mins followed by substrate addition measured after 60 mins by glutamate dehydrogenase coupled enzyme assay.

Assay [3] deals with T2, Glutaminase kidney isoform, mitochondrial (Homo sapiens, UniProt O94925).
T2 sequence (O94925 whole entry): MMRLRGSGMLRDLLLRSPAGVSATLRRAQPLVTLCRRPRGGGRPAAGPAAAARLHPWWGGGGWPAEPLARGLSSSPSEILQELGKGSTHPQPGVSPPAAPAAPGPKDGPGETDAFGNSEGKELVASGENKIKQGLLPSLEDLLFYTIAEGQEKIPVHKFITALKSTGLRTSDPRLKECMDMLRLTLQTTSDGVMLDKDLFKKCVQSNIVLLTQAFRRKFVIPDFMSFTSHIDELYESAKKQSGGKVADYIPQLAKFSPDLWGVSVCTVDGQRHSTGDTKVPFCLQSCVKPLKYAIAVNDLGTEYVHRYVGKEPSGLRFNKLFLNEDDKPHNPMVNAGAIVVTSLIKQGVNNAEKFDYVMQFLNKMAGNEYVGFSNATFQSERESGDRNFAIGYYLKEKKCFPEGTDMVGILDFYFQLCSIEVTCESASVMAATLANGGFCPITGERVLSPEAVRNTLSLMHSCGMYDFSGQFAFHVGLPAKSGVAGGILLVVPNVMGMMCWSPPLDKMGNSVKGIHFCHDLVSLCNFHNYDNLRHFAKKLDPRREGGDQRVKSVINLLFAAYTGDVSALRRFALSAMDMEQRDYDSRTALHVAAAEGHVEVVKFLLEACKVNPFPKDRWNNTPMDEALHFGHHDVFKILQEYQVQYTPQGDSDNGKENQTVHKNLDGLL
Description: Inhibition of recombinant human His-tagged KGA (L123 to L669 residues) expressed in Escherichia coli BL21(DE3)pLysS using glutamine substrate preincubated for 10 mins followed by substrate addition measured after 60 mins by glutamate dehydrogenase coupled enzyme assay.

In assay [4] the target is T2, Glutaminase kidney isoform, mitochondrial. As to the kind of experiment: Inhibition of recombinant human MCF7 cells derived His-tagged GAC (L123 to S598 residues) expressed in Escherichia coli C41(DE3)pLysS using glutamine as substrate preincubated for 10 mins followed by substrate addition measured after 60 mins by glutamate dehydrogenase coupled enzyme assay. The method, boiled down:
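Human GAC cloned from MCF7 cDNA into pET28a(+) as a His-tagged construct. Expressed in E. coli C41(DE3)pLysS in Terrific Broth with kanamycin, induced with 1 mM IPTG for 6 h at 25 °C. Purified on Ni2+ resin with 500 mM imidazole elution and exchanged into 50 mM NaH2PO4, 50 mM Tris-HCl pH 8.0, 2 mM DTT, 50% glycerol. Activity measured by two-step glutaminase assay.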

The species named for assay [5] is Homo sapiens. Description: Selectivity index, ratio of IC50 for recombinant human His-tagged GAB (P56-V602 residues) expressed in Escherichia coli C41(DE3)pLysS to IC50 for recombinant human His-tagged KGA (L123 to L669 residues) expressed in Escherichia coli BL21(DE3)pLysS.
Assay [6] relates to ASPC1. As to the kind of experiment: Anticlonogenic activity against human Aspc-1 cells at 10 uM after 21 days by crystal violet staining based assay relative to control. The class given is functional. As to conditions: ASPC1, 504 h. The method, boiled down:
as §1

Assay [7] deals with ASPC1. As to the kind of experiment: Growth inhibition of human Aspc-1 cells after 72 hrs by MTS assay. Type of assay: functional, cell-based. To be noted: ASPC1, 72 h. The method, boiled down:
(§2)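 Growth inhibition by MTS viability read-out. Cells seeded in 96-well plates at 4000/well (AsPC-1) or 8500/well (MDA-MB-231). Mean ± SD from at least three independent experiments, each in duplicate.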
(Tetrazolium assays rely on reduction of a dye to a coloured formazan, in cell work by metabolically active cells.)

Assay [8] concerns MDA-MB-231. Description: Growth inhibition of human MDA-MB-231 cells after 72 hrs by MTS assay. The class given is functional, cell-based. To be noted: MDA-MB-231, 72 h. The method, boiled down: as §2

One may read the inhibition as the change of the read-out against control, counted positive when it falls. Low values mean a weak effect, high ones a strong effect. Broadly, the IC50 is the midpoint of a concentration-inhibition curve. Compound `CCc1cc(-c2ccc(-n3c(-c4ccccc4)cc(/C=C4\SC(=O)NC4=O)c3-c3ccccc3)cc2)ccc1/C=C1\SC(=O)NC1=O` yielded an inhibition at 2 µM in assay [1] of 51%. Also, the half-maximal inhibitory concentration (IC50) was determined as 1.24 µM in assay [2]; 0.056 µM in assay [3]; 0.217 µM in assay [4]; 8.8 µM in assay [7]; 8.2 µM in assay [8]. Also, the Ratio IC50 in assay [5] was found to be 22. The compound also showed an inhibition at 10 µM in assay [6] of 91%.

For `O=C1NC(=O)/C(=C/c2cc(-c3ccccc3)n(-c3ccc(Br)cc3)c2-c2ccccc2)S1`, the concentration for half-maximal inhibition (IC50) in assay [2] turned out to be 11.8 µM; in assay [3], 4.9 µM; in assay [4], 8.76 µM. For the same compound, the Ratio IC50 in assay [5] is 2.4.

On to `CCc1cc(-c2ccc(-n3c(C)cc(/C=C4\SC(=O)NC4=O)c3C)cc2OC)ccc1/C=C1\SC(=O)NC1=O`, for which the results for the IC50 in assay [2], in assay [3] and in assay [4] were 1.19 µM, 0.066 µM and 0.177 µM, respectively. In assay [5], the Ratio IC50 is 18.

On to `COc1cc(-n2c(C)cc(/C=C3\SC(=O)NC3=O)c2C)ccc1-c1ccc(/C=C2\SC(=O)NC2=O)cc1`, for which the values for the IC50 in assay [2], in assay [3] and in assay [4] were 2.14 µM, 0.243 µM and 0.355 µM, respectively. Also, the Ratio IC50 in assay [5] is 8.8.

In turn, `CCc1cc(-c2ccc(-n3c(-c4cccs4)cc(/C=C4\SC(=O)NC4=O)c3-c3cccs3)cc2)ccc1/C=C1\SC(=O)NC1=O` returned an inhibition at 2 µM in assay [1] of 44%. Further, the IC50 in assay [2] amounted to 1.72 µM; in assay [3], 0.054 µM; in assay [4], 0.391 µM; in assay [7] it was 24.8 µM; in assay [8], 26.3 µM. The Ratio IC50 in assay [5] worked out at 32. In assay [6], this compound showed an inhibition at 10 µM of 89%.

In assay [1], `COc1cc(-n2c(-c3ccccc3)cc(/C=C3\SC(=O)NC3=O)c2-c2ccccc2)ccc1-c1ccc(/C=C2\SC(=O)NC2=O)cc1` came in with an inhibition at 2 µM of 90%. In addition, the IC50 in assay [2] is 0.787 µM; in assay [3], 0.048 µM; in assay [4], 0.148 µM; in assay [7] it was 12 µM; in assay [8] it was 8.9 µM. The Ratio IC50 in assay [5] stood at 16. Besides, in assay [6], the inhibition at 10 µM is 95%.

Consider `CCc1cc(-c2ccc(-n3c(C)cc(/C=C4\SC(=O)NC4=O)c3C)cc2C#N)ccc1/C=C1\SC(=O)NC1=O`, for which the IC50 in assay [2] amounted to 1.19 µM; in assay [3] it was 0.059 µM; in assay [4], 0.092 µM. In addition, the Ratio IC50 in assay [5] is 20.

Consider `Cc1cc(/C=C2\SC(=O)NC2=O)c(C)n1-c1ccc(-c2ccc(/C=C3\SC(=O)NC3=O)cc2)c(O)c1`, for which the values for the half-inhibitory concentration (IC50) in assay [2], in assay [3] and in assay [4] were 5.72 µM, 0.247 µM and 0.76 µM, respectively. In addition, the Ratio IC50 in assay [5] stood at 23.

With `CCc1cc(-c2ccc(-n3c(C)cc(/C=C4\SC(=O)NC4=O)c3C)cc2)ccc1/C=C1\SC(=O)NC1=O`, the inhibition at 2 µM in assay [1] is 28%. Moreover, the IC50 in assay [2] turned out to be 1.03 µM; in assay [3] it was 0.039 µM; in assay [4], 0.087 µM; in assay [7] it was 12.5 µM; in assay [8], 15.3 µM. Besides, in assay [5], the Ratio IC50 was found to be 26. The same compound displayed an inhibition at 10 µM in assay [6] of 59%.

With `Cc1cc(/C=C2\SC(=O)NC2=O)c(C)n1-c1ccc(Br)cc1`, the figures for the IC50 in assay [2], in assay [3] and in assay [4] were over 100 µM, 3.1 µM and 5.37 µM, respectively. Further, the Ratio IC50 in assay [5] was over 32.

Turning to `COc1cc(-n2c(-c3cccs3)cc(/C=C3\SC(=O)NC3=O)c2-c2cccs2)ccc1-c1ccc(/C=C2\SC(=O)NC2=O)cc1`, in assay [1], testing at 2 µM gave an inhibition of 89%. The IC50 in assay [2] was found to be 0.269 µM; in assay [3], 0.035 µM; in assay [4], 0.053 µM; in assay [7] it was 11.9 µM; in assay [8], 10.6 µM. Also, the Ratio IC50 in assay [5] came out at 7.7. This compound showed an inhibition at 10 µM in assay [6] of 95%.

In the case of `O=C1NC(=O)/C(=C/c2cc(-c3cccs3)n(-c3ccc(Br)cc3)c2-c2cccs2)S1`, the IC50 was 3.78 µM in assay [2], 0.754 µM in assay [3] and 1.27 µM in assay [4]. For the same compound, the Ratio IC50 in assay [5] is 5.

The record behind these values is ChEMBL document CHEMBL4011632, “Design, Synthesis, and Evaluation of Thiazolidine-2,4-dione Derivatives as a Novel Class of Glutaminase Inhibitors” (J Med Chem, 2017).
